Measurements as given in ChEMBL document CHEMBL5724801, “EUbOPEN Chemogenomics Library - Multiplex” (2024).
Where “and” joins values, the source holds several entries; their conditions need not be identical. Equal entries are not always repeated.

System: Fibroblast
Assay: Multiplex assay against human fibroblast
Assay type: toxicity, cell-based
Method in brief: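 On a CQ1 microscope at 37°C and 5% CO2, live cells were imaged after compound addition. They had been stained at seeding with Hoechst33342, BioTracker Green Microtubule Cytoskeleton Dye, MitoTracker Red and Annexin V Alexa Fluor 680. CellPathfinder machine-learning gating assigned cells to Hoechst high-intensity objects or normal cells, normal cells to healthy, pyknosed or fragmented nuclei, and pyknosed cells to mitotic or apoptotic. Tubulin, mitochondrial-mass and membrane-permeability phenotypes are per cents of healthy-nucleus cells.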

[1] = 12 h, 1 µM, compound concentration 1 uM
[2] = 12 h, 10 µM, compound concentration 10 uM
[3] = 24 h, 1 µM, compound concentration 1 uM
[4] = 24 h, 10 µM, compound concentration 10 uM
[5] = 48 h, 1 µM, compound concentration 1 uM
[6] = 48 h, 10 µM, compound concentration 10 uM

Structure (SMILES): CC(C)(C)c1cc(C(C)(C)C)c(NC(=O)c2c[nH]c3ccccc3c2=O)cc1O [IVACAFTOR]
- Population Apoptotic (%) [1]: 10.53% and 22.22%
- Population Healthy Nuclei (%) [1]: 60.13% and 75%
- Population Hoechst High Intensity Objects (%) [1]: 0%
- Population Membrane Permeable-Phenotype (%) [1]: 1.09% and 0.74%
- Population Mitotic Cells (%) [1]: 89.47% and 77.78%
- Population Normal (%) [1]: 100%
- Population Pyknosed Nuclei (%) [1]: 24.84% and 20%
- Population Tubulin-Different-Phenotype (%) [1]: 15.22% and 9.63%
- Total Cell Count [1]: 153 and 180
- Population Apoptotic (%) [2]: 15.07% and 33.33%
- Population Fragmented Nuclei (%) [2]: 15.18% and 7.21%
- Population Healthy Nuclei (%) [2]: 46.6% and 73.87%
- Population Hoechst High Intensity Objects (%) [2]: 0%
- Population Membrane Permeable-Phenotype (%) [2]: 0% and 3.05%
- Population Mitochondria Different-Phenotype (%) [2]: 21.35% and 13.41%
- Population Mitotic Cells (%) [2]: 84.93% and 66.67%
- Population Normal (%) [2]: 100%
- Population Pyknosed Nuclei (%) [2]: 38.22% and 18.92%
- Population Tubulin-Different-Phenotype (%) [2]: 24.72% and 29.27%
- Total Cell Count [2]: 191 and 222
- Population Apoptotic (%) [3]: 2.7% and 8%
- Population Fragmented Nuclei (%) [3]: 9.82% and 4.92%
- Population Healthy Nuclei (%) [3]: 67.48% and 81.42%
- Population Hoechst High Intensity Objects (%) [3]: 0%
- Population Membrane Permeable-Phenotype (%) [3]: 3.64% and 2.01%
- Population Mitochondria Different-Phenotype (%) [3]: 10.91% and 10.07%
- Population Mitotic Cells (%) [3]: 97.3% and 92%
- Population Normal (%) [3]: 100%
- Population Pyknosed Nuclei (%) [3]: 22.7% and 13.66%
- Population Tubulin-Different-Phenotype (%) [3]: 11.82% and 11.41%
- Total Cell Count [3]: 163 and 183
- Population Apoptotic (%) [4]: 13.85% and 28.57%
- Population Fragmented Nuclei (%) [4]: 9.6% and 8.97%
- Population Healthy Nuclei (%) [4]: 53.67% and 78.48%
- Population Hoechst High Intensity Objects (%) [4]: 0%
- Population Membrane Permeable-Phenotype (%) [4]: 2.11% and 0.57%
- Population Mitochondria Different-Phenotype (%) [4]: 21.05% and 24.57%
- Population Mitotic Cells (%) [4]: 86.15% and 71.43%
- Population Normal (%) [4]: 100%
- Population Pyknosed Nuclei (%) [4]: 36.72% and 12.56%
- Population Tubulin-Different-Phenotype (%) [4]: 45.26% and 44%
- Total Cell Count [4]: 177 and 223
- Population Fragmented Nuclei (%) [5]: 10.22% and 4.66%
- Population Healthy Nuclei (%) [5]: 83.33% and 86.53%
- Population Hoechst High Intensity Objects (%) [5]: 0%
- Population Membrane Permeable-Phenotype (%) [5]: 1.94% and 0%
- Population Mitotic Cells (%) [5]: 75% and 94.12%
- Population Normal (%) [5]: 100%
- Population Pyknosed Nuclei (%) [5]: 6.45% and 8.81%
- Population Tubulin-Different-Phenotype (%) [5]: 7.74% and 11.98%
- Total Cell Count [5]: 186 and 193
- Population Apoptotic (%) [6]: 21.88% and 28.57%
- Population Fragmented Nuclei (%) [6]: 11.48% and 7.92%
- Population Healthy Nuclei (%) [6]: 73.21% and 86.25%
- Population Hoechst High Intensity Objects (%) [6]: 0%
- Population Membrane Permeable-Phenotype (%) [6]: 0.65% and 0.97%
- Population Mitochondria Different-Phenotype (%) [6]: 25.49% and 13.53%
- Population Mitotic Cells (%) [6]: 78.12% and 71.43%
- Population Normal (%) [6]: 100%
- Population Pyknosed Nuclei (%) [6]: 15.31% and 5.83%
- Population Tubulin-Different-Phenotype (%) [6]: 24.18% and 39.61%
- Total Cell Count [6]: 209 and 240

Structure (SMILES): CN1[C@@H](CC(=O)c2ccccc2)CCC[C@H]1C[C@H](O)c1ccccc1.Cl [LOBELINE HYDROCHLORIDE]
- Population Apoptotic (%) [1]: 11.11% and 18.52%
- Population Fragmented Nuclei (%) [1]: 12.29% and 4.19%
- Population Healthy Nuclei (%) [1]: 57.54% and 81.68%
- Population Hoechst High Intensity Objects (%) [1]: 0%
- Population Membrane Permeable-Phenotype (%) [1]: 3.88% and 3.21%
- Population Mitochondria Different-Phenotype (%) [1]: 13.59% and 7.05%
- Population Mitotic Cells (%) [1]: 88.89% and 81.48%
- Population Normal (%) [1]: 100%
- Population Pyknosed Nuclei (%) [1]: 30.17% and 14.14%
- Population Tubulin-Different-Phenotype (%) [1]: 15.53% and 14.1%
- Total Cell Count [1]: 179 and 191
- Population Apoptotic (%) [2]: 16.36% and 11.43%
- Population Fragmented Nuclei (%) [2]: 9.48% and 12.07%
- Population Healthy Nuclei (%) [2]: 64.45% and 72.84%
- Population Hoechst High Intensity Objects (%) [2]: 0%
- Population Membrane Permeable-Phenotype (%) [2]: 8.09% and 4.73%
- Population Mitochondria Different-Phenotype (%) [2]: 25% and 14.79%
- Population Mitotic Cells (%) [2]: 83.64% and 88.57%
- Population Normal (%) [2]: 100%
- Population Pyknosed Nuclei (%) [2]: 26.07% and 15.09%
- Population Tubulin-Different-Phenotype (%) [2]: 35.29% and 43.2%
- Total Cell Count [2]: 211 and 232
- Population Fragmented Nuclei (%) [3]: 8.95% and 0.5%
- Population Healthy Nuclei (%) [3]: 64.21% and 85.07%
- Population Hoechst High Intensity Objects (%) [3]: 0%
- Population Membrane Permeable-Phenotype (%) [3]: 3.28% and 3.51%
- Population Mitochondria Different-Phenotype (%) [3]: 11.48% and 7.02%
- Population Mitotic Cells (%) [3]: 96.08% and 82.76%
- Population Normal (%) [3]: 100%
- Population Pyknosed Nuclei (%) [3]: 26.84% and 14.43%
- Population Tubulin-Different-Phenotype (%) [3]: 28.69% and 18.13%
- Total Cell Count [3]: 190 and 201
- Population Fragmented Nuclei (%) [4]: 9.69% and 11.42%
- Population Healthy Nuclei (%) [4]: 75.77% and 77.95%
- Population Hoechst High Intensity Objects (%) [4]: 0%
- Population Membrane Permeable-Phenotype (%) [4]: 2.33% and 2.02%
- Population Mitochondria Different-Phenotype (%) [4]: 22.09% and 12.12%
- Population Mitotic Cells (%) [4]: 93.94% and 66.67%
- Population Normal (%) [4]: 100%
- Population Pyknosed Nuclei (%) [4]: 14.54% and 10.63%
- Population Tubulin-Different-Phenotype (%) [4]: 43.02% and 41.41%
- Total Cell Count [4]: 227 and 254
- Population Apoptotic (%) [5]: 23.08% and 23.53%
- Population Fragmented Nuclei (%) [5]: 9.22% and 3.83%
- Population Healthy Nuclei (%) [5]: 84.47% and 88.04%
- Population Hoechst High Intensity Objects (%) [5]: 0%
- Population Membrane Permeable-Phenotype (%) [5]: 1.15% and 1.63%
- Population Mitochondria Different-Phenotype (%) [5]: 8.62% and 3.26%
- Population Mitotic Cells (%) [5]: 76.92% and 76.47%
- Population Normal (%) [5]: 100%
- Population Pyknosed Nuclei (%) [5]: 6.31% and 8.13%
- Population Tubulin-Different-Phenotype (%) [5]: 9.2% and 7.07%
- Total Cell Count [5]: 206 and 209
- Population Apoptotic (%) [6]: 30.77% and 35.71%
- Population Fragmented Nuclei (%) [6]: 10.79% and 10.97%
- Population Healthy Nuclei (%) [6]: 83.82% and 83.12%
- Population Hoechst High Intensity Objects (%) [6]: 0%
- Population Membrane Permeable-Phenotype (%) [6]: 1.98% and 6.09%
- Population Mitochondria Different-Phenotype (%) [6]: 11.39% and 5.58%
- Population Mitotic Cells (%) [6]: 69.23% and 64.29%
- Population Normal (%) [6]: 100%
- Population Pyknosed Nuclei (%) [6]: 5.39% and 5.91%
- Population Tubulin-Different-Phenotype (%) [6]: 12.38% and 25.89%
- Total Cell Count [6]: 241 and 237

Structure (SMILES): Nc1nc(CC(=O)Nc2ccc(CCNC[C@H](O)c3ccccc3)cc2)cs1 [MIRABEGRON]
- Population Apoptotic (%) [1]: 53% and 31%
- Population Fragmented Nuclei (%) [1]: 19% and 27%
- Population Healthy Nuclei (%) [1]: 62% and 52%
- Population Hoechst High Intensity Objects (%) [1]: 5% and 4%
- Population Membrane Permeable-Phenotype (%) [1]: 0% and 9%
- Population Mitochondria Different-Phenotype (%) [1]: 6% and 12%
- Population Mitotic Cells (%) [1]: 46% and 68%
- Population Normal (%) [1]: 94% and 95%
- Population Pyknosed Nuclei (%) [1]: 18% and 19%
- Population Tubulin-Different-Phenotype (%) [1]: 25% and 46%
- Total Cell Count [1]: 164 and 189
- Population Apoptotic (%) [2]: 46% and 30%
- Population Fragmented Nuclei (%) [2]: 15% and 31%
- Population Healthy Nuclei (%) [2]: 75% and 41%
- Population Hoechst High Intensity Objects (%) [2]: 3% and 5%
- Population Membrane Permeable-Phenotype (%) [2]: 0% and 1%
- Population Mitochondria Different-Phenotype (%) [2]: 4% and 3%
- Population Mitotic Cells (%) [2]: 53% and 69%
- Population Normal (%) [2]: 96% and 94%
- Population Pyknosed Nuclei (%) [2]: 9% and 27%
- Population Tubulin-Different-Phenotype (%) [2]: 19% and 45%
- Total Cell Count [2]: 171 and 137
- Population Apoptotic (%) [3]: 59% and 58%
- Population Fragmented Nuclei (%) [3]: 17% and 27%
- Population Healthy Nuclei (%) [3]: 64% and 57%
- Population Hoechst High Intensity Objects (%) [3]: 5%
- Population Membrane Permeable-Phenotype (%) [3]: 1% and 9%
- Population Mitochondria Different-Phenotype (%) [3]: 4% and 7%
- Population Mitotic Cells (%) [3]: 40% and 41%
- Population Normal (%) [3]: 94%
- Population Pyknosed Nuclei (%) [3]: 18% and 14%
- Population Tubulin-Different-Phenotype (%) [3]: 28% and 45%
- Total Cell Count [3]: 156 and 179
- Population Apoptotic (%) [4]: 53% and 55%
- Population Fragmented Nuclei (%) [4]: 15% and 29%
- Population Healthy Nuclei (%) [4]: 75% and 48%
- Population Hoechst High Intensity Objects (%) [4]: 2% and 4%
- Population Membrane Permeable-Phenotype (%) [4]: 0% and 4%
- Population Mitochondria Different-Phenotype (%) [4]: 4% and 6%
- Population Mitotic Cells (%) [4]: 46% and 44%
- Population Normal (%) [4]: 97% and 95%
- Population Pyknosed Nuclei (%) [4]: 8% and 21%
- Population Tubulin-Different-Phenotype (%) [4]: 24% and 44%
- Total Cell Count [4]: 181 and 131
- Population Apoptotic (%) [5]: 76% and 50%
- Population Fragmented Nuclei (%) [5]: 23% and 40%
- Population Healthy Nuclei (%) [5]: 60% and 52%
- Population Hoechst High Intensity Objects (%) [5]: 7% and 2%
- Population Membrane Permeable-Phenotype (%) [5]: 2% and 4%
- Population Mitochondria Different-Phenotype (%) [5]: 6% and 10%
- Population Mitotic Cells (%) [5]: 23% and 50%
- Population Normal (%) [5]: 92% and 97%
- Population Pyknosed Nuclei (%) [5]: 15% and 7%
- Population Tubulin-Different-Phenotype (%) [5]: 28% and 32%
- Total Cell Count [5]: 176 and 195
- Population Apoptotic (%) [6]: 64% and 75%
- Population Fragmented Nuclei (%) [6]: 18% and 39%
- Population Healthy Nuclei (%) [6]: 74% and 48%
- Population Hoechst High Intensity Objects (%) [6]: 4% and 3%
- Population Membrane Permeable-Phenotype (%) [6]: 0% and 6%
- Population Mitochondria Different-Phenotype (%) [6]: 4% and 6%
- Population Mitotic Cells (%) [6]: 35% and 25%
- Population Normal (%) [6]: 95% and 96%
- Population Pyknosed Nuclei (%) [6]: 7% and 12%
- Population Tubulin-Different-Phenotype (%) [6]: 21% and 51%
- Total Cell Count [6]: 194 and 132
